# “Also recorded” adds a separate entry of the source.
# T1: recombinant M49 protein (Streptococcus pyogenes (group A …, UniProt P16947 42-359))
# T1 sequence: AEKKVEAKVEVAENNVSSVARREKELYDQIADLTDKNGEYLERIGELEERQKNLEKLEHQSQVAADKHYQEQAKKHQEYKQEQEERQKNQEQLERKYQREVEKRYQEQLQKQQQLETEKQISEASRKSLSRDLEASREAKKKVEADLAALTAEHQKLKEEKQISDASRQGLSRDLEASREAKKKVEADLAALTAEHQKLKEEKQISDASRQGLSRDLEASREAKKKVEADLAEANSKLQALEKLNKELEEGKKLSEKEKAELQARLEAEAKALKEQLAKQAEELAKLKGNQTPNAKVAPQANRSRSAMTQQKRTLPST
# B1: recombinant hCAP18, full-length human cathelicidin (natural protein)
# chain: QVLSYKEAVLRAIDGINQRSSDANLYRLLDLDPRPTMDGDPDTPKPVSFTVKETVCPRTTQQSPEDCDFKKDGLVKRCMGTVTLNQARGSFDISCDKDNKRFALLGDFFRKSKEKIGKEFKRIVQRIKDFLRNLVPRTES
# B2: hCAP18: full-length human cathelicidin precursor, recombinant, expressed from pET28a (protein)
# chain: B1 chain
# modifications: left off: His tag (from the vector pET28a), end not stated, state not stated
# B3: recombinant M49 protein (natural protein)
# chain: T1 sequence
# How the values were obtained:
# [1] = test system: wild-type and Δemm1 GAS; assay: Resistance of wild-type and Δemm1 GAS to antimicrobial peptides; assay type: cell-based, Streptococcus pyogenes (group A Streptococcus); settings: serum-free DMEM with 10% THB, 24 h; for M1-dependent protection of GAS from killing by the peptide: wild-type vs. Δemm1 GAS
# Outline: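 GAS M1T1 5448 and isogenic Δemm1 were grown overnight at 37°C, diluted 1:40 in Todd-Hewitt broth, grown statically at 37°C to OD600 0.400, then PBS-washed. 2×10^5 bacteria in serum-free DMEM with phenol red and 10% THB were exposed to cathelicidin- or defensin-family peptides. MIC was the lowest concentration preventing growth after 24 h. Means ± s.d., n=3; ≥3 independent experiments.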
# [2] = test system: recombinant M1 protein; assay: Pulldown with His-tagged recombinant M1 as bait / blot; assay type: binding, Streptococcus pyogenes (group A Streptococcus), M1T1
# [3] = test system: human neutrophils; assay: Neutrophil chemotaxis in transwell system; assay type: cell-based; settings: 1 h, 37°C, n=3
# [4] = target: LL-37, human cathelicidin antimicrobial peptide (human); assay: SPR
# [5] = test system: cathelicidin; settings: human cells; ref Liu et al., 2006; cited from earlier work
# [6] = target: T1, recombinant M49 protein; assay: SPR
# [7] = test system: M1 protein; assay: SPR; assay type: binding, Streptococcus pyogenes (group A Streptococcus), M1T1; settings: ratio of Kd M49 vs. M1, SPR
# [8] = test system: M1T1 GAS, wild-type vs. Δemm1; assay: FACS detection of cathelicidin on bacterial surface; assay type: cell-based, Streptococcus pyogenes (group A Streptococcus); settings: recombinant hCAP18, wild-type vs. Δemm1, anti-LL-37 antibody
molecule,measurement,setting,value
KR-20: processed form of cathelicidin expressed by keratinocytes in human skin; de novo synthesis (Anaspec) (KRIVQRIKDFLRNLVPRTES),M1-dependent protection of GAS from killing by the peptide,[1],M1 protected GAS from killing
mCRAMP: active murine form of cathelicidin; de novo synthesis (Anaspec) (ISRLAGLLRKGGEKIGEKLKKIGQKIKNFFQKLVPQPE),binding and inhibition by M1 vs. M49,[2]; statement in the in vivo section,M1 but not M49 binds and inhibits CRAMP
same,M1-dependent protection of GAS from killing by the peptide,[1],M1 protected GAS from killing
N-formyl-Met-Leu-Phe [fMLP],stimulation of neutrophil chemotaxis,[3],stimulated robust chemotaxis of neutrophils
recombinant M1 protein (from UniProt Q99XV0) (natural protein),Kd,[4],1.18 µM
C=C1CC[C@H](O)C/C1=C/C=C1\CCC[C@]2(C)[C@@H]([C@H](C)/C=C/[C@H](C)C(C)C)CC[C@@H]12 [vitamin D],induction of cathelicidin expression,[5],strongly induces cathelicidin expression
B1,Kd,[6],9.07 µM
B2,stronger binding of M1 compared to M49 protein (from Kd),[7],10 fold
same,major cathelicidin form pulled down by M1 from neutrophil lysate,"[2]; whole lysates from neutrophils, Western blot with anti-LL-37 antibody",the major cathelicidin form detected was uncleaved hCAP18
same,binding to bacterial surface,[8],recombinant hCAP18 bound the GAS surface in an M1-dependent manner; also recorded: Δemm1 GAS binds significantly less hCAP18 than wild-type GAS
same,antimicrobial activity,[1]; wild-type and Δemm1 GAS,lacked antimicrobial activity
B3,Kd,[4],62.7 µM

# From article PMC4636435 (Cell host & microbe, 2015)
